Consider 167 variants from the RNAGym collection of RNA variant scans (doi:10.1126/science.aae0568).

Fewer inactive variants are shown than the library holds. Some results are limits rather than exact numbers.

The labels stand for the following.
B1: tRNA (parent)
chain: GUUCCGUUGGCGUAAUGGUAACGCGUCUCCCUCCUAAGGAGAAGACUGCGGGUUCGAGUCCCGUACGGAACG

Variants of B1 are the subject of this series. As to the kind of experiment: yeast fitness relative to wild type (ratio to wild type); higher = fitter; tRNA-Arg(CCU), competitive growth, 37 C, YPD. The essentials: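 For this measurement, the tRNA-Arg(CCU) gene was varied by chemical synthesis at a 3% per-site mutation rate across 69 sites, and each variant was placed at the native genomic locus in Saccharomyces cerevisiae. The pooled strains went through a 24-hour competition in YPD at 37°C in six parallel replicates, with amplicons from start and end populations read by 100-nucleotide paired-end sequencing. Darwinian fitness relative to wild type followed from the change in each genotype's frequency. Genotypes needed ≥ 100 starting reads, and estimates < 0.5 were set to 0.5.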
On to U2G G9C C60A, for which the yeast fitness was at most 0.5.

Turning to U3A C4U G25C G58C, the yeast fitness was at most 0.5.

In the case of U2G G18A C49U G52A G68C, the yeast fitness is at most 0.5. U3A A15C U16C C66U: the yeast fitness was at most 0.5. For U2G G12A U13A G25C U28A C33A G67U, the yeast fitness is at most 0.5. With U2G C49A A57C, the yeast fitness is at most 0.5. For U3A A14G C24G C29A G50C A57C the value was at most 0.5; for U3A A21G G23C A36U C60A, at most 0.5. For U2G U13A C22U U54A C61G A69C the value was at most 0.5; for U3A A36G G56A A65C A69C, at most 0.5. In the case of U3A C4U C11U G48C, the yeast fitness was found to be 0.532. Turning to U3A A20C U32A C62U G63A, the yeast fitness came to 0.572. For U2G C62G A70U the value was 0.822. For U2G U3A C5U U7C U8A A20C U35C A37U A57C the value was 0.565. For U3A A21U A65U the value was at most 0.5; for U3A A42G C66U, 0.595. U2G U7G A43C A45U C60A: the yeast fitness was at most 0.5.

In the case of U3A A40U A70G, the yeast fitness is 0.597.

With U2G G9C G12A A42C C46A, the yeast fitness turned out to be 0.577.

With U2G C49U G52A G68C, the yeast fitness is at most 0.5. For the variant U2G G51A C60U, the yeast fitness was at most 0.5. For U3A A37G G41A, the yeast fitness was at most 0.5. For U2G U16C C27U U35C the value was at most 0.5. Take U2G C34G G67U: the yeast fitness is at most 0.5.

On to U2G G9C A15G G48C G51A, for which the yeast fitness was at most 0.5. In the case of U3A A20C U32A A70G, the yeast fitness was at most 0.5. On to U3A C4U A37G A40U, for which the yeast fitness was at most 0.5. Turning to U3A C5G C29G A36C C49U U53G, the yeast fitness is at most 0.5. With U3A A15C C22G U32C G41A, the yeast fitness is at most 0.5. As for U3A A21G C66U A70C, the yeast fitness came to 0.794. For U3A A20G the value was 1.

Regarding U3A A20U, the yeast fitness worked out at 0.834. For U3A A37U C66A the value was at most 0.5; for U3A A36U U53G, 0.619. For the variant U3A A21U G23C A43C, the yeast fitness is at most 0.5.

In the case of U3A C4U U7A C24U C60U, the yeast fitness is at most 0.5. For U2G C46A the value was 0.808; for U2G C34G G39C G41C G67C A70C, at most 0.5; for U2G U8A G23A U26G A43G U54C C55A, at most 0.5. For the variant U2G G51A, the yeast fitness was 0.805. For U3A A21C A36U G58A the value was at most 0.5; for U2G G6A C49G, at most 0.5; for U2G C46G A65U, 0.623. Regarding U3A A57G A69U, the yeast fitness is 0.983. For the variant U2G C34G A43C, the yeast fitness was determined as 0.552. For U3A C5A G67A the value was 0.548; for U2G U13G U16C, at most 0.5; for U3A A20C U32A A65U, at most 0.5. Take U2G U26C C49U C55A: the yeast fitness was at most 0.5. As for U2G C33U A42C, the yeast fitness was 0.681. For U3A A45C C62G the value was at most 0.5.

On to U3A A21G C31A G48C, for which the yeast fitness is at most 0.5. Consider U3A A15G U19A G41A G50A, for which the yeast fitness was at most 0.5. As for U2G U54C C62G A70U, the yeast fitness was at most 0.5. For U3A A20G A43U C55G C61U the value was at most 0.5. U3A A21C C24G: the yeast fitness was determined as 0.507. For U2G G44C C60U A69G the value was at most 0.5; for U2G U53A, 0.532. For U2G U13G A57G the value was 0.538; for U3A C4A U16A C30G U53C C66U A70G, at most 0.5.

As for U2G U28G A45C G63C, the yeast fitness was at most 0.5. For U3A A21C C24G C61U the value was at most 0.5; for U2G C34U A40G C46A, at most 0.5. On to U3A C4A U16A A36C G48A G67A, for which the yeast fitness was at most 0.5. For U3A C5A C66U the value was at most 0.5. For the variant U3A A21G C46A, the yeast fitness came out at 0.695. As for U3A A15U G23C C27U G52A, the yeast fitness stood at 0.64. For U2G U59A the value was 0.851. As for U2G U59C, the yeast fitness was 0.848. In the case of U3A A69C, the yeast fitness amounted to 0.919.

For U3A A14U A37G A57C, the yeast fitness was at most 0.5. As to U2G G9C G12A A42C C46A A65U, the yeast fitness was 0.577. For U2G G41C A65C the value was 0.534; for U3A C4A U19C C27U C46A C62G A69U, at most 0.5. For U2G G9C A20G A42C C46G C49U G68A A70U the value was at most 0.5. For U2G G17A C33G G39C C55U the value was at most 0.5.

Take U2G U26A: the yeast fitness was found to be 0.828. For U2G U26G the value was 0.693. For U3A C5G A21U the value was 0.539; for U2G U7C, 0.772. For U3A C4U U7A C24U C46G A65G the value was at most 0.5; for U3A A21U U28A A42C A57G C66A, at most 0.5; for U3A C5G C55U G67C, 0.599.

Regarding U2G U19A C66U, the yeast fitness worked out at 0.606.

For the variant U3A C5G G67C, the yeast fitness is 1. For U2G G38A A69C the value was 0.531. Take U3A C4A U16G G58C: the yeast fitness was at most 0.5. For U3A C4U U7A C24U U35C C49U C61G the value was at most 0.5; for U3A A20G G44A C49A U59A, at most 0.5; for U3A C5A C29A G68A, at most 0.5. As to U3A A40G C55G, the yeast fitness was found to be 0.813. For U3A A14C A20C U28A C29G U32C G39A A57C the value was at most 0.5. For U3A A37U G38C the value was at most 0.5; for U3A A21G A45G A69C, 0.726; for U2G G9C A14C A36U C46A C62G, at most 0.5. U2G G6A C55U: the yeast fitness is at most 0.5.

As for U3A A15U U28G C55A A70U, the yeast fitness was found to be 0.779. For U3A C4U A70G the value was 0.59; for U3A A43C C46A G48C, 0.57; for U2G C60G A69U, at most 0.5. For the variant U2G G6A C27U A36U C61U C62G, the yeast fitness is at most 0.5.

For the variant U3A C5U A21G A43C, the yeast fitness came out at 0.526. For U3A A45U C46G G52A G68C the value was at most 0.5. With U2G G10C G63A, the yeast fitness was at most 0.5. For U2G U16G A21U C33A C66G the value was at most 0.5. For U3A C4U C29G the value was at most 0.5.

For U2G G44A G51C A65U, the yeast fitness is at most 0.5. Take U3A C4U G10C C33G G52C: the yeast fitness is at most 0.5. As to U3A C4G C60G G67A, the yeast fitness is at most 0.5. For U3A A20G A36C G51C the value was at most 0.5; for U3A A20C A21G C61A, 0.514; for U2G U13C A21G U35A, at most 0.5. As to U2G U13C A21G G39C C55U, the yeast fitness is at most 0.5. U2G G50C: the yeast fitness is 0.6. U2G G50A: the yeast fitness is 0.888. Consider U3A C4A A20C C29A, for which the yeast fitness is at most 0.5. For U2G U7G U16C C34U the value was at most 0.5; for U3A A45G, 1. With U3A A45C, the yeast fitness was 0.88.

With U2G U28G G68C, the yeast fitness is at most 0.5. Consider U2G G9C G12A A42C C46A U64C, for which the yeast fitness is at most 0.5. For U3A A37C A43C the value was at most 0.5; for U2G U13A U16A C29G, at most 0.5. For U2G G6A G44A G67C the value was 0.531. For U2G G9C G12A A20G A42C C46G C49U A69C the value was at most 0.5; for U3A A42C C61A, at most 0.5; for U2G G12U, 1.15. As for U2G C46G C49U, the yeast fitness stood at 0.669. U3A A15G U19A G41A: the yeast fitness is at most 0.5. For U2G G9A U16G C62U U64C the value was at most 0.5. On to U2G U28A U32C C49G G52A, for which the yeast fitness is at most 0.5. For U2G G58A the value was 1.16; for U2G G58C, 0.755. For U3A A21C C24G C62U the value was 0.526; for U3A C4G G9A C11G U53A C66U, at most 0.5.

For the variant U2G G58A C60A C66G, the yeast fitness was determined as 0.562. With U3A C4U G25C G48A, the yeast fitness is at most 0.5.

In the case of U2G U35A A40U A57U, the yeast fitness is at most 0.5. For U3A A36G the value was 0.868. For U3A A20C U32A the value was at most 0.5. Consider U2G G9C, for which the yeast fitness stood at 0.755. For U2G G12A G41C A57U the value was at most 0.5; for U2G G39A G68U, at most 0.5; for U2G C33U A36U A43C, 0.688. Turning to U2G C46A G58C C62U, the yeast fitness was at most 0.5. As to U2G C34G C46U G48C U54G, the yeast fitness came out at 0.709. For U2G G9A U59A the value was at most 0.5; for U3A A21U, 0.71; for U3A A21G, 0.926. Regarding U3A A21C, the yeast fitness came to 0.768.

Take U3A C4G U59A A65C A70C: the yeast fitness is at most 0.5. U2G G10C A43C: the yeast fitness was at most 0.5. For the variant U2G G41C, the yeast fitness is 0.818. Take U2G C55U: the yeast fitness is 0.667.

Turning to U2G G48A, the yeast fitness is 0.94.

Consider U2G G48C, for which the yeast fitness came to 0.849. For U3A C4U U13A A36U C66U the value was 0.641; for U2G G9A C22A C24A A43C, at most 0.5; for U3A A14U C46U U53A, at most 0.5. For the variant U2G U47C, the yeast fitness was 0.992. For U2G G6A A70G the value was 0.776; for U2G G6A G23A C29G G50U C55A, at most 0.5; for U3A A14C A37C, at most 0.5. For U2G G18A A21G G25A G51C the value was at most 0.5; for U3A A36G C66U, 0.666. On to U3A C4A U16A C30G U53C C66A, for which the yeast fitness is at most 0.5. For U2G C34U A36C C61A the value was at most 0.5.
